Tests used:
[1] = Cytotoxicity against human fibroblast cells by alamar blue assay; type: cell-based
[2] = Inhibition of angiogenesis in endothelial cells assessed as inhibition of tube formation after 18 hrs by inverted microscopic analysis; type: functional, cell-based; settings: Endothelial cell
CCRF-CEM = assay: Cytotoxicity against human CEM cells by alamar blue assay; type: functional, cell-based
HT-29 = assay: Cytotoxicity against human HT-29 cells by alamar blue assay; type: functional, cell-based
Tubulin = Tubulin (Sus scrofa, UniProt P02554+P02550); assay: Inhibition of porcine brain tubulin polymerization after 60 mins
Summary of the method: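 Porcine brain tubulin (50 ul of 11 mg/ml stock) in Mes buffer (0.1 M Mes, 1 mM EGTA, 0.5 mM MgCl2, pH 6.6) with GTP (20 ul of 5 mM stock), plate prechilled 4 °C, drug added in DMSO; A350 recorded at ambient temperature for 60 min against drug blanks. IC50 read graphically as percent of control assembly.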

MCF7 = assay: Cytotoxicity against human MCF7 cells by alamar blue assay; type: functional, cell-based
NCI-H460 = assay: Cytotoxicity against human NCI-H460 cells by alamar blue assay; type: functional, cell-based
[3] = Ratio of CA-1 IC50 to compound IC50 for inhibition of angiogenesis in endothelial cells; type: functional, Endothelial cell

With `COc1ccc(-n2nncc2-c2cc(OC)c(OC)c(OC)c2)c(O)c1O` the IC50 [1] was over 100 µM, the IC50 [2] was over 10 µM and the IC50 (CCRF-CEM) was over 100 µM. It also gave an IC50 (HT-29) of 64.3 µM, an IC50 (Tubulin) of over 20 µM and an IC50 (MCF7) of over 100 µM. The IC50 (NCI-H460) was 26.6 µM.
Work on `COc1ccc(-c2cnnn2-c2cc(OC)c(OC)c(OC)c2)c(O)c1O` yielded an IC50 (Tubulin) of 10.1 µM.
`COc1cc(-n2nncc2-c2ccc(OC)c([N+](=O)[O-])c2[N+](=O)[O-])cc(OC)c1OC` showed an IC50 [1] of 31.5 µM, an IC50 [2] of 4.4 µM and an IC50 (CCRF-CEM) of 26 µM. The IC50 (HT-29) was 12 µM, the IC50 (Tubulin) was over 20 µM and the IC50 (MCF7) was 6.1 µM. The IC50 (NCI-H460) was 0.7 µM.
With `COc1ccc(-c2cnnn2-c2cc(OC)c(OC)c(OC)c2)c(N)c1N` the IC50 [1] was over 100 µM, the “Ratio IC50” value [3] was 10 and the IC50 [2] was 0.3 µM. For the same compound, the IC50 (CCRF-CEM) was over 100 µM, the IC50 (HT-29) was 17.2 µM and the IC50 (Tubulin) was 5.2 µM. The IC50 (MCF7) was 38.8 µM and the IC50 (NCI-H460) was 17.3 µM.
For `COc1ccc(-c2cnnn2-c2cc(OC)c(OC)c(OC)c2)c(F)c1F`, the IC50 [1] was over 100 µM, the “Ratio IC50” value [3] was 10 and the IC50 [2] was 0.3 µM. For the same compound, the IC50 (CCRF-CEM) was over 100 µM, the IC50 (HT-29) was 1.9 µM and the IC50 (Tubulin) was 15.6 µM. It also gave an IC50 (MCF7) of 26.7 µM and an IC50 (NCI-H460) of 4.9 µM.
Work on `COc1cc(-n2nncc2-c2ccc3c(c2O)OCO3)cc(OC)c1OC` yielded an IC50 [1] of over 100 µM, an IC50 [2] of 3.4 µM and an IC50 (CCRF-CEM) of over 100 µM. For the same compound, the IC50 (HT-29) was 8.8 µM, the IC50 (Tubulin) was 17.1 µM and the IC50 (MCF7) was over 100 µM. For the same compound, the IC50 (NCI-H460) was 7.4 µM.
`COc1cc(-n2nncc2-c2ccc3c(c2O)OC(C)(C)O3)cc(OC)c1OC` showed an IC50 [1] of over 100 µM, an IC50 [2] of over 10 µM and an IC50 (CCRF-CEM) of over 100 µM. For the same compound, the IC50 (HT-29) was over 100 µM, the IC50 (Tubulin) was over 20 µM and the IC50 (MCF7) was 46.3 µM. The IC50 (NCI-H460) was 16.8 µM.
In the case of `COc1cc(-n2cc(-c3ccc(OC)c([N+](=O)[O-])c3[N+](=O)[O-])nn2)cc(OC)c1OC`, the IC50 [1] is reported as over 100 µM, the IC50 [2] is reported as over 10 µM and the IC50 (CCRF-CEM) is reported as over 100 µM. For the same compound, the IC50 (HT-29) was over 100 µM, the IC50 (MCF7) was over 100 µM and the IC50 (NCI-H460) was 18.2 µM.
For `COc1ccc(-c2cn(-c3cc(OC)c(OC)c(OC)c3)nn2)c(N)c1N`, the IC50 [1] was over 100 µM, the IC50 [2] was over 10 µM and the IC50 (CCRF-CEM) was over 100 µM. The IC50 (HT-29) was over 100 µM, the IC50 (MCF7) was over 100 µM and the IC50 (NCI-H460) was 29.8 µM.
In the case of `COc1ccc(/C=C\c2cc(OC)c(OC)c(OC)c2)cc1O` [COMBRETASTATIN A4], the IC50 [1] is reported as over 100 µM, the IC50 [2] is reported as 0.01 µM and the IC50 (CCRF-CEM) is reported as over 100 µM. It also gave an IC50 (HT-29) of 0.4 µM, an IC50 (MCF7) of 48.9 µM and an IC50 (NCI-H460) of 4.4 µM.
Work on `COc1ccc(/C=C\c2cc(OC)c(OC)c(OC)c2)c(O)c1O` [COMBRETASTATIN A-1] yielded an IC50 [1] of over 100 µM, an IC50 [2] of 3.2 µM and an IC50 (CCRF-CEM) of over 100 µM. For the same compound, the IC50 (HT-29) was 0.9 µM, the IC50 (Tubulin) was 3.5 µM and the IC50 (MCF7) was 75.9 µM. For the same compound, the IC50 (NCI-H460) was 1.8 µM.
